According to ChEMBL document CHEMBL1147862, “Studies on synthesis and pharmacological activities of 3,6-disubstituted-1,2,4-triazolo[3,4-b]-1,3,4-thiadiazoles and their dihydro analogues” (2007):

Legend:
Assay type in all cases: functional
Bacillus subtilis [1] = assay: Antibacterial activity against Bacillus subtilis at 10 ug/ml by agar plate diffusion technique; settings: read-out: IZ
Aspergillus niger [2] = assay: Antifungal activity against Aspergillus niger at 30 ug/ml by paper disc method; settings: read-out: IZ
Staphylococcus aureus [3] = assay: Antibacterial activity against Staphylococcus aureus at 20 ug/ml by agar plate diffusion technique; settings: read-out: IZ
Pseudomonas aeruginosa [4] = assay: Antibacterial activity against Pseudomonas aeruginosa at 10 ug/ml by agar plate diffusion technique; settings: read-out: IZ
Staphylococcus aureus [5] = assay: Antibacterial activity against Staphylococcus aureus at 10 ug/ml by agar plate diffusion technique; settings: read-out: IZ
Candida albicans [6] = assay: Antifungal activity against Candida albicans at 30 ug/ml by paper disc method; settings: read-out: IZ
Candida albicans [7] = assay: Antifungal activity against Candida albicans at 10 ug/ml by paper disc method; settings: read-out: IZ
Bacillus subtilis [8] = assay: Antibacterial activity against Bacillus subtilis at 30 ug/ml by agar plate diffusion technique; settings: read-out: IZ
Candida albicans [9] = assay: Antifungal activity against Candida albicans at 20 ug/ml by paper disc method; settings: read-out: IZ
Rattus norvegicus [10] = assay: Antiinflammatory activity in Wistar Albino rat assessed as inhibition of carrageenan-induced paw oedema at 20 mg/kg after 4 hrs relative to control
Method in brief: (§1)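 Wistar albino rats, 150–200 g, six per group, dosed orally with a 20 mg/kg suspension; control gets 0.1 ml 1% gum acacia. After 30 min, 0.1 ml 1% carrageenan in saline is injected subplantar into the right hind paw. Paw volume is read by plethysmograph at 0–4 h. Inhibition = 100(1 − Vtest/Vcontrol) on mean volume increase.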

Mus musculus [11] = assay: Analgesic activity in Swiss mouse assessed as increase in reaction time at 20 mg/kg, po after 90 mins by Eddy's hot plate technique
Method in brief: (§2)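 Swiss mice of either sex, 25–35 g, placed one at a time on a hot plate held at 55 °C. End point is paw licking or jumping, whichever comes first, with a 15 s cut-off to avoid paw injury. Reaction time is recorded and reported as percent increase in reaction time.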

Aspergillus niger [12] = assay: Antifungal activity against Aspergillus niger at 10 ug/ml by paper disc method; settings: read-out: IZ
Rattus norvegicus [13] = assay: Antiinflammatory activity in Wistar Albino rat assessed as inhibition of carrageenan-induced paw oedema at 20 mg/kg after 2 hrs relative to control; method in brief: as §1
Escherichia coli [14] = assay: Antibacterial activity against Escherichia coli at 20 ug/ml by agar plate diffusion technique; settings: read-out: IZ
Rattus norvegicus [15] = assay: Antiinflammatory activity in Wistar Albino rat assessed as inhibition of carrageenan-induced paw oedema at 20 mg/kg after 3 hrs relative to control; method in brief: as §1
Rattus norvegicus [16] = assay: Antiinflammatory activity in Wistar Albino rat assessed as inhibition of carrageenan-induced paw oedema at 20 mg/kg after 1 hr relative to control; method in brief: as §1
Pseudomonas aeruginosa [17] = assay: Antibacterial activity against Pseudomonas aeruginosa at 20 ug/ml by agar plate diffusion technique; settings: read-out: IZ
Escherichia coli [18] = assay: Antibacterial activity against Escherichia coli at 10 ug/ml by agar plate diffusion technique; settings: read-out: IZ
Bacillus subtilis [19] = assay: Antibacterial activity against Bacillus subtilis at 20 ug/ml by agar plate diffusion technique; settings: read-out: IZ
Pseudomonas aeruginosa [20] = assay: Antibacterial activity against Pseudomonas aeruginosa at 30 ug/ml by agar plate diffusion technique; settings: read-out: IZ
Escherichia coli [21] = assay: Antibacterial activity against Escherichia coli at 30 ug/ml by agar plate diffusion technique; settings: read-out: IZ
Mus musculus [22] = assay: Analgesic activity in Swiss mouse assessed as increase in reaction time at 20 mg/kg, po after 30 mins by Eddy's hot plate technique; method in brief: as §2
Staphylococcus aureus [23] = assay: Antibacterial activity against Staphylococcus aureus at 30 ug/ml by agar plate diffusion technique; settings: read-out: IZ
Mus musculus [24] = assay: Analgesic activity in Swiss mouse assessed as increase in reaction time at 20 mg/kg, po after 60 mins by Eddy's hot plate technique; method in brief: as §2
Aspergillus niger [25] = assay: Antifungal activity against Aspergillus niger at 20 ug/ml by paper disc method; settings: read-out: IZ

| Compound | zone of inhibition at 10 µg/mL (Bacillus subtilis [1]) [mm] | zone of inhibition at 30 µg/mL (Aspergillus niger [2]) [mm] | zone of inhibition at 20 µg/mL (Staphylococcus aureus [3]) [mm] | zone of inhibition at 10 µg/mL (Pseudomonas aeruginosa [4]) [mm] | zone of inhibition at 10 µg/mL (Staphylococcus aureus [5]) [mm] | zone of inhibition at 30 µg/mL (Candida albicans [6]) [mm] | zone of inhibition at 10 µg/mL (Candida albicans [7]) [mm] | zone of inhibition at 30 µg/mL (Bacillus subtilis [8]) [mm] | zone of inhibition at 20 µg/mL (Candida albicans [9]) [mm] | inhibition in vivo at 20 mg/kg (Rattus norvegicus [10]) [%] | Activity (Mus musculus [11]) [%] | zone of inhibition at 10 µg/mL (Aspergillus niger [12]) [mm] | zone of inhibition at 20 µg/mL (Escherichia coli [14]) [mm] | zone of inhibition at 20 µg/mL (Pseudomonas aeruginosa [17]) [mm] | zone of inhibition at 10 µg/mL (Escherichia coli [18]) [mm] | zone of inhibition at 20 µg/mL (Bacillus subtilis [19]) [mm] | zone of inhibition at 30 µg/mL (Pseudomonas aeruginosa [20]) [mm] | zone of inhibition at 30 µg/mL (Escherichia coli [21]) [mm] | zone of inhibition at 30 µg/mL (Staphylococcus aureus [23]) [mm] | zone of inhibition at 20 µg/mL (Aspergillus niger [25]) [mm] | also measured |
| --- | --- | --- | --- | --- | --- | --- | --- | --- | --- | --- | --- | --- | --- | --- | --- | --- | --- | --- | --- | --- | --- |
| COc1ccc2[nH]cc(Cc3nn4c(Cc5ccc(OC)c(OC)c5)nnc4s3)c2c1 | 4.92 | 10.4 | 8.39 | 4.9 | 4.82 | 10 | 4.12 | 13.7 | 8.3 | 29.6 | 28.32 | 4.24 | 8.49 | 8.42 | 4.72 | 8.18 | 12.3 | 12.9 | 13.6 | 8.1 | inhibition in vivo at 20 mg/kg (Rattus norvegicus [13]): 11.6%; inhibition in vivo at 20 mg/kg (Rattus norvegicus [15]): 19.1%; inhibition in vivo at 20 mg/kg (Rattus norvegicus [16]): 4.11%; Activity (Mus musculus [22]): 11.92%; Activity (Mus musculus [24]): 19.06% |
| Cc1cc(-c2nn3c(-c4ccoc4C)nnc3s2)c2ccccc2n1 | 7.38 | 17.4 | 13.7 | 6 | 7.1 | 19 | 5.84 | 17.1 | 12.6 | 26.3 | 20.34 | 6 | 10.5 | 11.8 | 6.28 | 12.5 | 16.8 | 17 | 17.9 | 13.5 | inhibition in vivo at 20 mg/kg (Rattus norvegicus [13]): 13.4%; inhibition in vivo at 20 mg/kg (Rattus norvegicus [15]): 18.6%; inhibition in vivo at 20 mg/kg (Rattus norvegicus [16]): 7.23%; Activity (Mus musculus [22]): 6.04%; Activity (Mus musculus [24]): 11.35% |
| COc1ccc(Cc2nnc3n2NC(c2ccc[nH]2)S3)cc1OC (centres undefined) | 4.32 | 12.2 | 7.64 | 7.33 | 4.02 | 13.1 | 4.7 | 12 | 8.12 | 21.5 | 21.06 | 4.68 | 7.18 | 11.7 | 4.48 | 8.32 | 13.3 | 14.2 | 10.6 | 9.12 | inhibition in vivo at 20 mg/kg (Rattus norvegicus [13]): 15.9%; inhibition in vivo at 20 mg/kg (Rattus norvegicus [15]): 17.7%; inhibition in vivo at 20 mg/kg (Rattus norvegicus [16]): 13.2%; Activity (Mus musculus [22]): 7.6%; Activity (Mus musculus [24]): 12.65% |
| CN[C@H](CC(C)C)C(=O)N[C@H]1C(=O)N[C@@H](CC(N)=O)C(=O)N[C@H]2C(=O)N[C@H]3C(=O)N[C@H](C(=O)N[C@H](C(=O)O)c4cc(O)cc(O)c4-c4cc3ccc4O)[C@H](O)c3ccc(c(Cl)c3)Oc3cc2cc(c3O[C@@H]2O[C@H](CO)[C@@H](O)[C@H](O)[C@H]2O[C@H]2C[C@](C)(N)[C@H](O)[C@H](C)O2)Oc2ccc(cc2Cl)[C@H]1O [VANCOMYCIN] | – | – | – | – | – | – | – | 23 | – | – | – | – | – | – | – | – | – | – | – | – | – |
| Cc1occc1-c1nnc2sc(-c3cc(O)nc(O)c3)nn12 | 6.02 | 14.8 | 10.8 | 5.95 | 6.07 | 17.3 | 5.34 | 14.8 | 10 | 21.7 | 19.35 | 5.14 | 8.79 | 9.81 | 5.38 | 10.4 | 14.2 | 14.1 | 14.5 | 8.48 | inhibition in vivo at 20 mg/kg (Rattus norvegicus [13]): 11.4%; inhibition in vivo at 20 mg/kg (Rattus norvegicus [15]): 16.5%; inhibition in vivo at 20 mg/kg (Rattus norvegicus [16]): 6.25%; Activity (Mus musculus [22]): 4.35%; Activity (Mus musculus [24]): 11.45% |
| COc1ccc(Cl)c(-c2nnc3sc(-c4cc(C)nc5ccccc45)nn23)c1 | 7.06 | 18.5 | 12.1 | 5.31 | 6.89 | 18.8 | 6.18 | 16.4 | 13.8 | 27.4 | 21.06 | 5.62 | 9.12 | 10.3 | 5.16 | 11.1 | 16.1 | 16.7 | 16.1 | 12.6 | inhibition in vivo at 20 mg/kg (Rattus norvegicus [13]): 20.2%; inhibition in vivo at 20 mg/kg (Rattus norvegicus [15]): 24.1%; inhibition in vivo at 20 mg/kg (Rattus norvegicus [16]): 8.68%; Activity (Mus musculus [22]): 7.6%; Activity (Mus musculus [24]): 12.65% |
| COc1ccc(Cc2nnc(S)n2N)cc1OC | 5.06 | 10.7 | 7.14 | 5.06 | 4.72 | 11 | 2.76 | 9.83 | 5.14 | – | – | 2.67 | 7.58 | 6.76 | 4.86 | 7.26 | 8.24 | 10.1 | 9.52 | 4.92 | – |
| Cc1occc1-c1nnc(S)n1N | 5.8 | 13.5 | 8.16 | 6.12 | 5.46 | 12.4 | 3 | 11.2 | 6.82 | – | – | 3.27 | 9.16 | 9.16 | 6.74 | 8.94 | 12.8 | 12.8 | 11.3 | 6.94 | – |
| COC1=CC(=O)C[C@@H](C)[C@]12Oc1c(Cl)c(OC)cc(OC)c1C2=O [GRISEOFULVIN] | – | 23.1 | – | – | – | 24.7 | – | – | – | – | – | – | – | – | – | – | – | – | – | – | – |
| O=C(N[C@H](CO)[C@H](O)c1ccc([N+](=O)[O-])cc1)C(Cl)Cl [CHLORAMPHENICOL] | – | – | – | – | – | – | – | 24.6 | – | – | – | – | – | – | – | – | 25.4 | 23.7 | 26.1 | – | – |
| NCC[C@H](O)C(=O)N[C@@H]1C[C@H](N)[C@@H](O[C@H]2O[C@H](CN)[C@@H](O)[C@H](O)[C@H]2O)[C@H](O)[C@H]1O[C@H]1O[C@H](CO)[C@@H](O)[C@H](N)[C@H]1O [AMIKACIN] | – | – | – | – | – | – | – | – | – | – | – | – | – | – | – | – | 23 | – | – | – | – |
| O=C([O-])Cc1ccccc1Nc1c(Cl)cccc1Cl.[Na+] [DICLOFENAC SODIUM] | – | – | – | – | – | – | – | – | – | – | 43.25 | – | – | – | – | – | – | – | – | – | Activity (Mus musculus [22]): 32.23%; Activity (Mus musculus [24]): 38.15% |
| CCCCC1C(=O)N(c2ccccc2)N(c2ccccc2)C1=O [PHENYLBUTAZONE] | – | – | – | – | – | – | – | – | – | 45.4 | – | – | – | – | – | – | – | – | – | – | inhibition in vivo at 20 mg/kg (Rattus norvegicus [13]): 33.6%; inhibition in vivo at 20 mg/kg (Rattus norvegicus [15]): 40.8%; inhibition in vivo at 20 mg/kg (Rattus norvegicus [16]): 21.2% |
| COc1ccc(Cl)c(-c2nnc(S)n2N)c1 | 4.25 | 11 | 7.28 | 5.23 | 5.16 | 9.79 | 2.33 | 10.1 | 5.18 | – | – | 2.59 | 7.16 | 7.26 | 5.08 | 7.05 | 9.1 | 9.17 | 9.06 | 5.02 | – |
